Data: ChEMBL document CHEMBL1145061, “New potential uroselective NO-donor alpha1-antagonists” (J Med Chem, 2003)

How the values were obtained:
[1] = target: T1, 5-hydroxytryptamine receptor 1A (Homo sapiens, UniProt P08908); test: Inhibition of [3H]8-OH-DPAT binding to 5-hydroxytryptamine 1A receptor serotonergic receptor in human HeLa cells; assay type: cell-based
T1 sequence (P08908 whole entry): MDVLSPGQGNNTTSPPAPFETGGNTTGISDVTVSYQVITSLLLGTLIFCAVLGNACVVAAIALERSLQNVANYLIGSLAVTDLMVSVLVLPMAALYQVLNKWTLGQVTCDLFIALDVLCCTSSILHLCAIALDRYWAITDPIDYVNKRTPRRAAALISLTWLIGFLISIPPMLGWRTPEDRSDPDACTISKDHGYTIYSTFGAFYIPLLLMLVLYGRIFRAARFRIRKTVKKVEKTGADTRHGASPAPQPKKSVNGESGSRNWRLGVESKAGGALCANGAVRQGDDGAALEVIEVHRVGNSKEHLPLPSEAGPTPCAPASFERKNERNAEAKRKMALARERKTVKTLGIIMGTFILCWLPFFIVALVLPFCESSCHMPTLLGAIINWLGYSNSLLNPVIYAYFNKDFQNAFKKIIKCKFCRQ
How it was run: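 Membranes from HeLa cells expressing the cloned human 5-HT1A receptor, [3H]-8-OH-DPAT competition binding.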

[2] = Thiol induced NO generation, through griess reaction expressed as % NO2- in presence of 5*10e-4 M L-cysteine
How it was run: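 Compound in DMSO diluted to 10^-4 M final in 1:1 v/v 50 mM phosphate buffer (pH 7.4)/MeOH containing 5 × 10^-4 M L-cysteine. Held 1 h at 37 °C, then treated with Griess reagent. Nitrite reported as % NO2- (mol/mol).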

[3] = target: T2, Alpha-1A adrenergic receptor (Homo sapiens, UniProt P35348); test: Inhibition of [3H]prazosin binding to cloned human Alpha-1A adrenergic receptor in CHO cells (chinese hamster ovary cells); assay type: cell-based
T2 sequence (P35348 whole entry): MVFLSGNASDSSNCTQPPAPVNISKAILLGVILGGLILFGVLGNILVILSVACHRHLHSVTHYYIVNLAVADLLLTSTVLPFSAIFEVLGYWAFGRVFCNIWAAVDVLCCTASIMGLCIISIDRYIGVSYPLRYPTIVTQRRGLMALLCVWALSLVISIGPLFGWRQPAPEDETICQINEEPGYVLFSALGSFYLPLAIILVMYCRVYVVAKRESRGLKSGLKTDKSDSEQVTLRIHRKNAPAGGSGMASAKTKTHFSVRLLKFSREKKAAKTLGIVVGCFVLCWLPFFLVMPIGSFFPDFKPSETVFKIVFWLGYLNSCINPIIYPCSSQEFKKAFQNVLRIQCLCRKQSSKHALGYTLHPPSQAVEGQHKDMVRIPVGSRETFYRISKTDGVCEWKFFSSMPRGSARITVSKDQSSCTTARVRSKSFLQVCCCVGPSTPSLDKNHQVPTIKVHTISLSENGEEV
How it was run: (§1)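 Membranes from CHO cells expressing cloned human α1a, α1b or α1d subtypes, [3H]prazosin competition binding.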

[4] = target: T3, Alpha-1D adrenergic receptor (Homo sapiens, UniProt P25100); test: Inhibition of [3H]-prazosin binding to cloned human Alpha-1D adrenergic receptor in CHO cells (chinese hamster ovary cells); assay type: cell-based; how it was run: as §1
T3 sequence (P25100 whole entry): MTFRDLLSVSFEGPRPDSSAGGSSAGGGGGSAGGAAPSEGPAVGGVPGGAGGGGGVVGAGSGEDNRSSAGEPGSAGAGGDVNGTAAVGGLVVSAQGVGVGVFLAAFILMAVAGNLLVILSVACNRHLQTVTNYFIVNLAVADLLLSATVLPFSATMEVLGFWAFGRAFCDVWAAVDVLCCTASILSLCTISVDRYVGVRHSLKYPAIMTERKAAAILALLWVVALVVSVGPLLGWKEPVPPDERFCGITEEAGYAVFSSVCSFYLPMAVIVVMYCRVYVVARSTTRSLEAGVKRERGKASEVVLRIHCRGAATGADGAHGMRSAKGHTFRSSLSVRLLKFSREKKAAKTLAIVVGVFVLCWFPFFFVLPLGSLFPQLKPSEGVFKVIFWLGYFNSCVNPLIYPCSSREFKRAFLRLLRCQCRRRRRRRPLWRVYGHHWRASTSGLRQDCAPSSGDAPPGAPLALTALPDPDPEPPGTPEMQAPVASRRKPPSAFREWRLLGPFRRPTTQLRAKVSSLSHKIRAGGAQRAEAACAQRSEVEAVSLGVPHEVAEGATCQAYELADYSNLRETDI

[5] = target: T4, Alpha-1A adrenergic receptor (Rattus norvegicus, UniProt P43140); test: Functional Alpha-1A adrenergic receptor antagonistic activity of noradrenaline induced contractions in prostatic portion of rat vas deferens; assay type: tissue-based; conditions: read-out: pA2 (converted)
T4 sequence (P43140 whole entry): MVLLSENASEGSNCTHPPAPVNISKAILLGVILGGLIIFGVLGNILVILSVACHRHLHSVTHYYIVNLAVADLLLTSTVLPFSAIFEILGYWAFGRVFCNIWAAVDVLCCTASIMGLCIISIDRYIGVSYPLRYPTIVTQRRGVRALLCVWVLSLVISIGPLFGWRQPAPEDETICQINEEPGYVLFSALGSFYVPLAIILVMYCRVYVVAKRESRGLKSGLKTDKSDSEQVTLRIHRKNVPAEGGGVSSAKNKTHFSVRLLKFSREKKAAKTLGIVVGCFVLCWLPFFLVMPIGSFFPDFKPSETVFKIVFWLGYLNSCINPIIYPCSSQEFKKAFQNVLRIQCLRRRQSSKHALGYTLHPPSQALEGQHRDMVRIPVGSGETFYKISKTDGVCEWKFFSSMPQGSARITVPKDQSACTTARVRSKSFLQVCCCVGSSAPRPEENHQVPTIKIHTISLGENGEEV
How it was run: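 Rat vas deferens, prostatic portion. Cumulative noradrenaline concentration-response curves were run with and without antagonist. pA2 came from 6-14 determinations. Where two antagonist concentrations were used and gave similar pA2, antagonism was taken as competitive; otherwise an apparent pA2 was taken at one concentration. Where NO relaxation appeared, 1 µM ODQ was added at least 10 min before the antagonist.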

[6] = target: T5, Alpha-1B adrenergic receptor (Homo sapiens, UniProt P35368); test: Inhibition of [3H]prazosin binding to cloned human Alpha-1B adrenergic receptor in CHO cells (chinese hamster ovary cells); assay type: cell-based; how it was run: as §1
T5 sequence (P35368 whole entry): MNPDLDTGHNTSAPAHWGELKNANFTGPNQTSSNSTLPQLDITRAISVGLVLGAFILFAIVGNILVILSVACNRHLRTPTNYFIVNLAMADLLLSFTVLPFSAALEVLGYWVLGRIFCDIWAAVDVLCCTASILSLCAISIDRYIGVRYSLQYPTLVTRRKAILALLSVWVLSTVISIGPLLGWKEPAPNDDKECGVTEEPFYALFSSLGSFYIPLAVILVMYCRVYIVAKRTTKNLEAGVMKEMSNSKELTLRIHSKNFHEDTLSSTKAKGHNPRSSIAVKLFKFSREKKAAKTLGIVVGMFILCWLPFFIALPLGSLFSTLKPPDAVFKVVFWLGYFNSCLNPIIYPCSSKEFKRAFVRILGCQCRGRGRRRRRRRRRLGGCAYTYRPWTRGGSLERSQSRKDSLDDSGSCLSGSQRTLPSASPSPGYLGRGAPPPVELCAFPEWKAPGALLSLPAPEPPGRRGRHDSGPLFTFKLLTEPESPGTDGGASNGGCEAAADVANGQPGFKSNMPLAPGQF

[7] = target: T6, Adrenergic receptor alpha-2 (Rattus norvegicus, UniProt P22086+P19328+P22909); test: Inhibition of [3H]- rauwolscine binding to alpha-2 adrenergic receptor in membrane of rat cerebral cortex; assay type: tissue-based
T6 sequence (P22086 whole entry): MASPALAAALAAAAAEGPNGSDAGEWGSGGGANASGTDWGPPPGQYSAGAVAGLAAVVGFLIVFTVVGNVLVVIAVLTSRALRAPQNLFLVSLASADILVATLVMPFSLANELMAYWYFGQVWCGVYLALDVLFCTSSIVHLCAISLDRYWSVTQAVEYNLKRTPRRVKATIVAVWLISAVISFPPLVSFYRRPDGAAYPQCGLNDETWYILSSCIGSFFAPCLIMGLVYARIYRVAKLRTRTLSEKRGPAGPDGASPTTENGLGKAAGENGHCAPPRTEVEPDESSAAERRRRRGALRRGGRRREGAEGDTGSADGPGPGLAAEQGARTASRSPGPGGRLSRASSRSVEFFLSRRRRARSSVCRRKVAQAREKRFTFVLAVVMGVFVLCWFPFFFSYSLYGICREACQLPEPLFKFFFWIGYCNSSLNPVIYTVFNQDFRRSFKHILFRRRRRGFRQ
T6 sequence (P19328 whole entry): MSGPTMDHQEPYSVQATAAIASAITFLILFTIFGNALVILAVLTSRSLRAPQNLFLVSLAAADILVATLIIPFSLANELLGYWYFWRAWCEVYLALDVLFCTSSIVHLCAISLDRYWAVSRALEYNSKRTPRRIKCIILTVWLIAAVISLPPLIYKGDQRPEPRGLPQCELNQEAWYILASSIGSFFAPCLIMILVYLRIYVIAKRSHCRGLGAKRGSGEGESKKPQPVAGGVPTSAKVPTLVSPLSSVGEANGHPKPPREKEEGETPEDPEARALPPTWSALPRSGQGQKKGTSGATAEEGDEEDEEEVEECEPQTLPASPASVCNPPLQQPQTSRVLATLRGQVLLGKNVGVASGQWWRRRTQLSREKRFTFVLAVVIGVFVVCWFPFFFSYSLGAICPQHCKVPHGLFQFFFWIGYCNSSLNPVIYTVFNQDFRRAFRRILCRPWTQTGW
T6 sequence (P22909 whole entry): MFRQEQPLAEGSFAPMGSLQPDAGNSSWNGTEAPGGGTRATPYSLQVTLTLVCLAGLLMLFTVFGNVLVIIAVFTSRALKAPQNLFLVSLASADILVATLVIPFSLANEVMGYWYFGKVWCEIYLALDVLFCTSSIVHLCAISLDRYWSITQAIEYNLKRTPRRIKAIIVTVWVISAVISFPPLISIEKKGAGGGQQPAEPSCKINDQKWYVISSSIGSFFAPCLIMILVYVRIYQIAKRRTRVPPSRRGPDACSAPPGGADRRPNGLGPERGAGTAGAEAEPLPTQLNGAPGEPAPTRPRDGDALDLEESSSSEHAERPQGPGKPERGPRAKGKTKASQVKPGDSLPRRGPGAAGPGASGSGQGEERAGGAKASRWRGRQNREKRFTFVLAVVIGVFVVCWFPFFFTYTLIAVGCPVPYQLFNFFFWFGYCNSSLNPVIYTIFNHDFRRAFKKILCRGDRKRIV
How it was run: (§2)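 Native α2 receptors in rat cerebral cortex membranes, competition binding with [3H]rauwolscine.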

[8] = target: T6, Adrenergic receptor alpha-2; test: Inhibition of [3H]- rauwolscine binding to alpha-2 adrenergic receptor in rat cerebral cortex; assay type: tissue-based; how it was run: as §2
[9] = target: T5, Alpha-1B adrenergic receptor; test: Inhibition of [3H]-prazosin binding to cloned human Alpha-1B adrenergic receptor in CHO cells (chinese hamster ovary cells); assay type: cell-based; how it was run: as §1

| Ki [1] | NO2- (mol/mol) [2] | Ki [3] | Ki [4] | Kb [5] | Ki [6] | Ki [7] | Ki [8] | Ki [9] | SMILES |
| --- | --- | --- | --- | --- | --- | --- | --- | --- | --- |
| 1.6 nM | 1.11% | 0.16 nM | 4.2 nM | 6.17 nM | 4.7 nM | 53.5 nM | – | – | Cc1c(-c2ccccc2)oc2c(C(=O)NCCCN3CCN(c4ccccc4OCc4no[n+]([O-])c4C)CC3)cccc2c1=O |
| – | – | – | – | 3.8 nM | – | – | 33.3 nM | – | COc1ccccc1N1CCN(CCCNC(=O)c2cccc3c(=O)c(C)c(-c4ccccc4)oc23)CC1 [UPIDOSIN] |
| 2.2 nM | 32.3% | 0.73 nM | 3.9 nM | 34.7 nM | – | 81.1 nM | – | 6.5 nM | Cc1c(-c2ccccc2)oc2c(C(=O)NCCCN3CCN(c4ccccc4OCc4no[n+]([O-])c4C#N)CC3)cccc2c1=O |
| 7.2 nM | < 1% | 0.094 nM | 3.5 nM | 2.29 nM | – | 81.8 nM | – | 1.2 nM | Cc1c(-c2ccccc2)oc2c(C(=O)NCCCN3CCN(c4ccccc4OCCCO[N+](=O)[O-])CC3)cccc2c1=O |
| 1.2 nM | 5.28% | 1.8 nM | 20.4 nM | 10.7 nM | – | 359 nM | – | 15.9 nM | Cc1c(-c2ccccc2)oc2c(C(=O)NCCCN3CCN(c4ccccc4OCc4no[n+]([O-])c4C(N)=O)CC3)cccc2c1=O |
